Measured values published in ChEMBL document CHEMBL1153560, “In vitro activities of doripenem and six comparator drugs against 423 aerobic and anaerobic bacterial isolates from infected diabetic foot wounds” (2008).
Values after ≈ are worked out from the molar mass of the structure shown.

Key:
Type in all cases: functional
Proteus vulgaris = assay: Antibacterial activity against Proteus vulgaris isolated from patient with diabetic foot infection assessed as percent resistant isolates after 18 to 24 hrs by broth microdilution method
How it was run: (§1)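 Aerobes subcultured on Trypticase soy blood agar, then broth microdilution in cation-adjusted Mueller-Hinton broth. Trays prepared in-house with twofold dilutions and stored at −70°C. Overnight colonies suspended to about 5 × 10^5 CFU/ml final. Read after 18 to 24 h at 37°C. QC strains included S. aureus ATCC 29213 and E. coli ATCC 25922.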

[1] = tested on: Corynebacterium amycolatum; assay: Antibacterial activity against Corynebacterium amycolatum isolated from patient with diabetic foot infection assessed as percent resistant isolates after 48 hrs by broth microdilution method
How it was run: (§2)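 Isolates subcultured on Trypticase soy blood agar. Broth microdilution in cation-adjusted Mueller-Hinton broth with lysed horse blood, using in-house twofold dilution trays stored at −70°C. Inoculum from overnight colonies at about 5 × 10^5 CFU/ml final. Read after 18 to 24 h at 37°C, up to 48 h for some Corynebacterium strains.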

[2] = tested on: Corynebacterium minutissimum; assay: Antibacterial activity against Corynebacterium minutissimum isolated from patient with diabetic foot infection assessed as percent resistant isolates after 48 hrs by broth microdilution method; how it was run: as §2
[3] = tested on: Corynebacterium urealyticum; assay: Antibacterial activity against Corynebacterium urealyticum isolated from patient with diabetic foot infection assessed as percent resistant isolates after 48 hrs by broth microdilution method; how it was run: as §2
[4] = tested on: Streptococcus dysgalactiae subsp. equisimilis; assay: Antibacterial activity against Streptococcus dysgalactiae subsp. equisimilis isolated from patient with diabetic foot infection after 18 to 24 hrs by broth microdilution method
How it was run: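 Streptococcal isolates were subcultured on Trypticase soy blood agar. Broth microdilution used cation-adjusted Mueller-Hinton broth with lysed horse blood, in in-house trays of serial twofold drug dilutions stored at −70°C. Overnight colonies were suspended to a final inoculum of approximately 5 × 10^5 CFU/ml. MIC was read after 18 to 24 h incubation at 37°C.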

Staphylococcus aureus [5] = assay: Antibacterial activity against methicillin-resistant Staphylococcus aureus isolated from patient with diabetic foot infection assessed as percent resistant isolates after 18 to 24 hrs by broth microdilution method
How it was run: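 Isolates grown on Trypticase soy blood agar, then tested by broth microdilution in unsupplemented cation-adjusted Mueller-Hinton broth. In-house trays held serial twofold drug dilutions and were stored at −70°C. Overnight colonies were suspended to a final inoculum near 5 × 10^5 CFU/ml, and trays read after 18–24 h at 37°C. QC strains: S. aureus ATCC 29213, E. coli ATCC 25922.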

[6] = tested on: Staphylococcus epidermidis; assay: Antibacterial activity against Staphylococcus epidermidis isolated from patient with diabetic foot infection assessed as percent resistant isolates after 18 to 24 hrs by broth microdilution method; how it was run: as §1
[7] = tested on: Staphylococcus haemolyticus; assay: Antibacterial activity against Staphylococcus haemolyticus isolated from patient with diabetic foot infection assessed as percent resistant isolates after 18 to 24 hrs by broth microdilution method
Streptococcus agalactiae = assay: Antibacterial activity against Streptococcus agalactiae isolated from patient with diabetic foot infection assessed as percent resistant isolates after 18 to 24 hrs by broth microdilution method
How it was run: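 Streptococci subcultured on Trypticase soy blood agar and tested by broth microdilution in cation-adjusted Mueller-Hinton broth with lysed horse blood. In-house twofold dilution trays stored at −70°C. About 5 × 10^5 CFU/ml final inoculum from overnight colonies. Read after 18 to 24 h at 37°C.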

Streptococcus pyogenes = assay: Antibacterial activity against Streptococcus pyogenes isolated from patient with diabetic foot infection assessed as percent resistant isolates after 18 to 24 hrs by broth microdilution method
How it was run: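 Isolates subcultured on Trypticase soy blood agar. MICs by broth microdilution in cation-adjusted Mueller-Hinton broth with lysed horse blood, in in-house trays of serial twofold drug dilutions stored at −70°C. Colonies from overnight growth were suspended to a final inoculum of about 5 × 10^5 CFU/ml. Read after 18–24 h at 37°C.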

[8] = tested on: Corynebacterium amycolatum; assay: Antibacterial activity against Corynebacterium amycolatum isolated from patient with diabetic foot infection after 48 hrs by broth microdilution method
How it was run: (§3)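 Isolates were subcultured on Trypticase soy blood agar. Broth microdilution used cation-adjusted Mueller-Hinton broth with lysed horse blood, in-house trays of twofold drug dilutions stored at −70°C. Colonies from overnight growth gave a final inoculum of about 5 × 10^5 CFU/ml. Trays were read after 18 to 24 h at 37°C, up to 48 h for some strains.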

Corynebacterium jeikeium = assay: Antibacterial activity against Corynebacterium jeikeium isolated from patient with diabetic foot infection after 48 hrs by broth microdilution method; how it was run: as §3
[9] = tested on: Corynebacterium minutissimum; assay: Antibacterial activity against Corynebacterium minutissimum isolated from patient with diabetic foot infection after 48 hrs by broth microdilution method; how it was run: as §3
[10] = tested on: Corynebacterium urealyticum; assay: Antibacterial activity against Corynebacterium urealyticum isolated from patient with diabetic foot infection after 48 hrs by broth microdilution method; how it was run: as §3
Corynebacterium xerosis = assay: Antibacterial activity against Corynebacterium xerosis isolated from patient with diabetic foot infection after 48 hrs by broth microdilution method; how it was run: as §3
Staphylococcus aureus [11] = assay: Antibacterial activity against methicillin-sensitive Staphylococcus aureus isolated from patient with diabetic foot infection after 18 to 24 hrs by broth microdilution method
How it was run: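 Subcultured on Trypticase soy blood agar, then broth microdilution in cation-adjusted Mueller-Hinton broth. Trays were made in-house with serial twofold drug dilutions and stored at −70°C. Inoculum was colonies from overnight growth, final approximately 5 × 10^5 CFU/ml. MIC was read after 18 to 24 h at 37°C. QC strains: S. aureus ATCC 29213 and E. coli ATCC 25922.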

Escherichia coli [12] = assay: Antibacterial activity against Escherichia coli isolated from patient with diabetic foot infection assessed as percent resistant isolates after 18 to 24 hrs by broth microdilution method; how it was run: as §1
Klebsiella aerogenes = assay: Antibacterial activity against Enterobacter aerogenes isolated from patient with diabetic foot infection assessed as percent resistant isolates after 18 to 24 hrs by broth microdilution method; how it was run: as §1
Enterobacter cloacae = assay: Antibacterial activity against Enterobacter cloacae isolated from patient with diabetic foot infection assessed as percent resistant isolates after 18 to 24 hrs by broth microdilution method; how it was run: as §1
Klebsiella pneumoniae = assay: Antibacterial activity against Klebsiella pneumoniae isolated from patient with diabetic foot infection assessed as percent resistant isolates after 18 to 24 hrs by broth microdilution method; how it was run: as §1
Pseudomonas aeruginosa [13] = assay: Antibacterial activity against Pseudomonas aeruginosa isolated from patient with diabetic foot infection assessed as percent resistant isolates after 18 to 24 hrs by broth microdilution method; how it was run: as §1
Escherichia coli [14] = assay: Antibacterial activity against Escherichia coli isolated from patient with diabetic foot infection after 18 to 24 hrs by broth microdilution method
How it was run: (§4)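 Isolates were subcultured on Trypticase soy blood agar and tested by broth microdilution in cation-adjusted Mueller-Hinton broth. In-house trays of twofold drug dilutions were stored at −70°C. Overnight colonies gave a final inoculum of about 5 × 10^5 CFU/ml. Plates were read after 18 to 24 h at 37°C.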

Providencia rettgeri = assay: Antibacterial activity against Proteus rettgeri isolated from patient with diabetic foot infection after 18 to 24 hrs by broth microdilution method; how it was run: as §4
Pseudomonas aeruginosa [15] = assay: Antibacterial activity against Pseudomonas aeruginosa isolated from patient with diabetic foot infection after 18 to 24 hrs by broth microdilution method; how it was run: as §4

Structure (SMILES)	Activity (Proteus vulgaris)	MIC50 [4]	MIC90 [4]	Activity (Staphylococcus aureus [5])	Activity [6]	Activity [7]	Activity (Streptococcus agalactiae)	Activity (Streptococcus pyogenes)	MIC50 [8]	MIC90 [8]	MIC50 (Corynebacterium jeikeium)	MIC90 (Corynebacterium jeikeium)	MIC50 [9]	MIC90 [9]	MIC50 [10]	MIC90 [10]	MIC50 (Corynebacterium xerosis)	MIC90 (Corynebacterium xerosis)	MIC50 (Staphylococcus aureus [11])	MIC90 (Staphylococcus aureus [11])	other results
CCC[C@@H]1C[C@@H](C(=O)N[C@@H]([C@H]2O[C@H](SC)[C@H](O)[C@@H](O)[C@H]2O)[C@H](C)Cl)N(C)C1 [CLINDAMYCIN]	0%	0.125 µg/mL (≈ 0.294 µM)	> 64 µg/mL	39%	33%	13%	33%	13%	> 64 µg/mL	> 64 µg/mL	> 64 µg/mL	> 64 µg/mL	> 64 µg/mL	> 64 µg/mL	> 64 µg/mL	> 64 µg/mL	2 µg/mL (≈ 4.71 µM)	> 64 µg/mL	0.125 µg/mL (≈ 0.294 µM)	0.25 µg/mL (≈ 0.588 µM)	Activity [1]: 100%; Activity [2]: 100%; Activity [3]: 100%
C[C@@H](O)[C@H]1C(=O)N2C(C(=O)O)=C(S[C@@H]3CN[C@H](CNS(N)(=O)=O)C3)[C@H](C)[C@H]12 [DORIPENEM]	0%	≤ 0.015 µg/mL	≤ 0.015 µg/mL	100%	67%	73%	0%	0%	1 µg/mL (≈ 2.38 µM)	8 µg/mL (≈ 19 µM)	1 µg/mL (≈ 2.38 µM)	8 µg/mL (≈ 19 µM)	1 µg/mL (≈ 2.38 µM)	8 µg/mL (≈ 19 µM)	1 µg/mL (≈ 2.38 µM)	8 µg/mL (≈ 19 µM)	0.125 µg/mL (≈ 0.297 µM)	0.25 µg/mL (≈ 0.595 µM)	0.03 µg/mL (≈ 0.0713 µM)	0.03 µg/mL (≈ 0.0713 µM)	Activity (Escherichia coli [12]): 0%; Activity (Klebsiella aerogenes): 0%; Activity (Enterobacter cloacae): 0%; Activity (Klebsiella pneumoniae): 0%; Activity (Pseudomonas aeruginosa [13]): 7%; MIC50 (Escherichia coli [14]): 0.03 µg/mL (≈ 0.0713 µM); MIC90 (Escherichia coli [14]): 0.03 µg/mL (≈ 0.0713 µM); MIC50 (Providencia rettgeri): 0.125 µg/mL (≈ 0.297 µM); MIC90 (Providencia rettgeri): 0.25 µg/mL (≈ 0.595 µM); MIC50 (Pseudomonas aeruginosa [15]): 0.25 µg/mL (≈ 0.595 µM); MIC90 (Pseudomonas aeruginosa [15]): 2 µg/mL (≈ 4.76 µM)
C[C@@H](O)[C@H]1C(=O)N2C(C(=O)O)=C(S[C@@H]3CN[C@H](C(=O)Nc4cccc(C(=O)O)c4)C3)[C@H](C)[C@H]12 [ERTAPENEM]	0%	≤ 0.015 µg/mL	≤ 0.015 µg/mL	100%	67%	73%	0%	0%	1 µg/mL (≈ 2.1 µM)	32 µg/mL (≈ 67.3 µM)	1 µg/mL (≈ 2.1 µM)	32 µg/mL (≈ 67.3 µM)	1 µg/mL (≈ 2.1 µM)	32 µg/mL (≈ 67.3 µM)	1 µg/mL (≈ 2.1 µM)	32 µg/mL (≈ 67.3 µM)	0.5 µg/mL (≈ 1.05 µM)	1 µg/mL (≈ 2.1 µM)	0.125 µg/mL (≈ 0.263 µM)	0.25 µg/mL (≈ 0.526 µM)	Activity (Escherichia coli [12]): 0%; Activity (Klebsiella aerogenes): 0%; Activity (Enterobacter cloacae): 0%; Activity (Klebsiella pneumoniae): 0%; MIC50 (Escherichia coli [14]): ≤ 0.015 µg/mL; MIC90 (Escherichia coli [14]): 0.06 µg/mL (≈ 0.126 µM); MIC50 (Providencia rettgeri): ≤ 0.015 µg/mL; MIC90 (Providencia rettgeri): 0.25 µg/mL (≈ 0.526 µM); MIC50 (Pseudomonas aeruginosa [15]): 8 µg/mL (≈ 16.8 µM); MIC90 (Pseudomonas aeruginosa [15]): 32 µg/mL (≈ 67.3 µM)
C[C@@H](O)[C@H]1C(=O)N2C(C(=O)O)=C(SCCNC=N)C[C@H]12 [IMIPENEM ANHYDROUS]	0%	≤ 0.015 µg/mL	≤ 0.015 µg/mL	100%	67%	73%	0%	0%	0.25 µg/mL (≈ 0.835 µM)	32 µg/mL (≈ 107 µM)	0.25 µg/mL (≈ 0.835 µM)	32 µg/mL (≈ 107 µM)	0.25 µg/mL (≈ 0.835 µM)	32 µg/mL (≈ 107 µM)	0.25 µg/mL (≈ 0.835 µM)	32 µg/mL (≈ 107 µM)	0.03 µg/mL (≈ 0.1 µM)	0.125 µg/mL (≈ 0.418 µM)	≤ 0.015 µg/mL	0.03 µg/mL (≈ 0.1 µM)	Activity (Escherichia coli [12]): 0%; Activity (Klebsiella aerogenes): 0%; Activity (Enterobacter cloacae): 0%; Activity (Klebsiella pneumoniae): 0%; Activity (Pseudomonas aeruginosa [13]): 13%; Activity [1]: 7%; Activity [2]: 30%; Activity [3]: 30%; MIC50 (Escherichia coli [14]): 0.125 µg/mL (≈ 0.418 µM); MIC90 (Escherichia coli [14]): 0.25 µg/mL (≈ 0.835 µM); MIC50 (Providencia rettgeri): 0.5 µg/mL (≈ 1.67 µM); MIC90 (Providencia rettgeri): 4 µg/mL (≈ 13.4 µM); MIC50 (Pseudomonas aeruginosa [15]): 2 µg/mL (≈ 6.68 µM); MIC90 (Pseudomonas aeruginosa [15]): 8 µg/mL (≈ 26.7 µM)
C[C@@H](O)[C@H]1C(=O)N2C(C(=O)O)=C(S[C@@H]3CN[C@H](C(=O)N(C)C)C3)[C@H](C)[C@H]12 [MEROPENEM]	0%	≤ 0.015 µg/mL	≤ 0.015 µg/mL	100%	67%	73%	0%	0%	–	–	1 µg/mL (≈ 2.61 µM)	16 µg/mL (≈ 41.7 µM)	1 µg/mL (≈ 2.61 µM)	16 µg/mL (≈ 41.7 µM)	1 µg/mL (≈ 2.61 µM)	16 µg/mL (≈ 41.7 µM)	0.125 µg/mL (≈ 0.326 µM)	0.25 µg/mL (≈ 0.652 µM)	0.06 µg/mL (≈ 0.156 µM)	0.125 µg/mL (≈ 0.326 µM)	Activity (Escherichia coli [12]): 0%; Activity (Klebsiella aerogenes): 0%; Activity (Enterobacter cloacae): 0%; Activity (Klebsiella pneumoniae): 0%; Activity (Pseudomonas aeruginosa [13]): 7%; Activity [1]: 7%; Activity [2]: 20%; Activity [3]: 20%; MIC50 (Escherichia coli [14]): 0.03 µg/mL (≈ 0.0782 µM); MIC90 (Escherichia coli [14]): 0.03 µg/mL (≈ 0.0782 µM); MIC50 (Providencia rettgeri): 0.06 µg/mL (≈ 0.156 µM); MIC90 (Providencia rettgeri): 0.125 µg/mL (≈ 0.326 µM); MIC50 (Pseudomonas aeruginosa [15]): 0.5 µg/mL (≈ 1.3 µM); MIC90 (Pseudomonas aeruginosa [15]): 4 µg/mL (≈ 10.4 µM)
